# Variants at the floor of the assay were thinned out.
# B1: tRNA (parent)
# chain: GUUCCGUUGGCGUAAUGGUAACGCGUCUCCCUCCUAAGGAGAAGACUGCGGGUUCGAGUCCCGUACGGAACG
# Variants of: B1
# Assay: yeast fitness relative to wild type (ratio to wild type); higher = fitter; tRNA-Arg(CCU), competitive growth, 37 C, YPD
# Method in brief: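 Genotype frequency changes were the basis for Darwinian fitness relative to wild type. The frequencies came from 100-nucleotide paired-end sequencing of gene amplicons from the start population and each end population of pooled yeast strains with tRNA-Arg(CCU) gene variants at the native locus. Competition ran in YPD at 37°C for 24 hours in six replicates, genotypes needed ≥ 100 starting reads, and estimates < 0.5 were set to 0.5.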
row,Variant,yeast fitness
1,G9C G51C C62G,≤ 0.5
2,G10A C24G G39C C66U,≤ 0.5
3,G9C U28C C31U,≤ 0.5
4,G10A C60G A70U,≤ 0.5
5,G10A A21G C30A A42C,≤ 0.5
6,G10A A20G U26C G39A G50A,≤ 0.5
7,G9C U47C,0.632
8,G9C U47G,0.595
9,G10A A20G C46U G50U C55U,≤ 0.5
10,G10A A20G G41A C49U U53A C66G,≤ 0.5
11,G9U A20C C29U G50C U59G C62U G68A,≤ 0.5
12,G10A A36G A65U,≤ 0.5
13,G9U A14C C24U U35C C46G G52A C61A,≤ 0.5
14,G10A A36U,0.596
15,G10A C29A C34G A43C,0.68
16,G10A A21G C24A C66U,≤ 0.5
17,G10A C22G C27U G56A C66G,0.504
18,G10A A65U G68A,≤ 0.5
19,G10A A20C G38A G41A C49U A57U,≤ 0.5
20,G10A C55A,0.67
21,G10A A42U,0.805
22,G10A A70C,0.856
23,G10A A70U,0.894
24,G10A A65U,0.788

row,Variant,yeast fitness
1,G10A A65C,0.786
2,G9C U32A,0.648
3,G10A A21C G52C,≤ 0.5
4,G10A A21C C22A G25C G38A U59A C60U,≤ 0.5
5,G9C U54C,0.704
6,G9C U54A,0.658
7,G10A C33G A43G G58A G67A A69U,0.543
8,G10A C24A C49G G58C,≤ 0.5
9,G9U C24G C55U C66U,≤ 0.5
10,G10A C24A C33U A57U U59G,≤ 0.5
11,G9C U16G A37C,0.735
12,G9U U16G,0.612
13,G10A C24A C29G U35A A36U,≤ 0.5
14,G10A C27A A36U A37U G48C C61G A69U,0.576
15,G10A C55G G58A,≤ 0.5
16,G9C U13A G17C,≤ 0.5
17,G10A C34A,0.712
18,G10A C33U U64A,0.553
19,G10A A40C,0.771
20,G10A A21U C27U C49A U64C,≤ 0.5
21,G9C U19C C24U C27A,≤ 0.5
22,G10A C29A A45U,≤ 0.5
23,G10A C49U A69U,≤ 0.5
24,G10A A14C U32A,≤ 0.5

row,Variant,yeast fitness
1,G10A A43U A69C,0.887
2,G10A A36C A42U,0.557
3,G9C G52A,0.564
4,G10A C11G C31U A37C,≤ 0.5
5,G10A C22U C27U C33U A43U U54C,≤ 0.5
6,G9U A14G G18A C46A C49G,≤ 0.5
7,G10A A20G,0.649
8,G10A A20U,0.786
9,G10A C33U A45U G48C U64A A70U,≤ 0.5
10,G9U C24G A45C,≤ 0.5
11,G9C U26G U32A A57U,0.633
12,G10A C24A A43U G48A,≤ 0.5
13,G10A A40U G52C,≤ 0.5
14,G10A A36C A45C,0.634
15,G10A C24A C30A C31G A43U U54G C62G,0.544
16,G9C U32C U53C,≤ 0.5
17,G10A C30G C46U,≤ 0.5
18,G9C U32A G58C,0.583
19,G9C U13C U47G,≤ 0.5
20,G10A C46U,0.812
21,G10A A20G C29U C49U G56A G63A,≤ 0.5
22,G10A C11A A15C C24A C34A C46G G51A,≤ 0.5
23,G10A A20C A57C,≤ 0.5
24,G10A A57U,0.607

row,Variant,yeast fitness
1,G10A A57G,0.852
2,G10A C33U U59C,≤ 0.5
3,G10A A21G C29A U53C C61G G67A A69C,≤ 0.5
4,G10A C24A C62U,≤ 0.5
5,G10A A15U,0.681
6,G10A A15C,0.613
7,G9C U13A G25A A40C C66U,≤ 0.5
8,G10A A20C G38A G41A A65C,≤ 0.5
9,G10A A21G G67C,0.617
10,G10A A57U U59A A65C,0.561
11,G10A A43G G52C U53C G63C,≤ 0.5
12,G10A A20U C30A C62U,≤ 0.5
13,G9C U26A G48C,≤ 0.5
14,G10A C22U U47C G68A,≤ 0.5
15,G10A C22U G68A,≤ 0.5
16,G10A A21G C22U C55U,≤ 0.5
17,G10A A57U U59C,≤ 0.5
18,G10A C49A C61U,≤ 0.5
19,G9C U28A C46U A70U,0.615
20,G9U A65U,0.639
21,G9C U16A C29A G58C A69U,0.645
22,G10A A15C A45C C49G,0.553
23,G9C U28G C55G A69U,≤ 0.5
24,G10A A42U U59A,≤ 0.5

row,Variant,yeast fitness
1,G9C U26C C34G A37G C60G A65C,≤ 0.5
2,G10A C24U C49U,0.53
3,G10A A21G A65C,0.545
4,G10A A15G A42C G50C,≤ 0.5
5,G10A C11G G44A C49G A65U,≤ 0.5
6,G9C U28C G44C G51A,≤ 0.5
7,G9C G58C,1.06
8,G9C G58A,0.869
9,G10A A15U A36U G63A,≤ 0.5
10,G10A C11U A15G C30U U47C C61G A69C,≤ 0.5
11,G10A C29G A43U U53G,≤ 0.5
12,G9C U32A G56C,≤ 0.5
13,G9C U35A A45C U47G C62G A65C,≤ 0.5
14,G10A A21C C61G U64C,≤ 0.5
15,G9C U19A G58A A65G,≤ 0.5
16,G9C U28A C29A U35G,≤ 0.5
17,G9U C24U U35A A40G C60A G67C,≤ 0.5
18,G9C U16G C29A C66U,≤ 0.5
19,G9C U16C C66U,≤ 0.5
20,G10A C24U C55U C66U,0.52
21,G10A C27G C60A,≤ 0.5
22,G10A A14G A70C,0.535
23,G10A C31U C34A A40G A65U,≤ 0.5
24,G9C U19C C31G,0.605

row,Variant,yeast fitness
1,G10A C31A G41C,≤ 0.5
2,G9C G68A,0.763
3,G9C G67A,0.58
4,G10A A14U C66U,≤ 0.5
5,G10A A14G,0.671
6,G10A A14C,0.539
7,G10A A65G A70C,0.65
8,G9U G63A,0.71
9,G9C U19A A21G A43C A65G G67A,≤ 0.5
10,G10A A14G C29G,≤ 0.5
11,G10A C11A A20U C66G,≤ 0.5
12,G10A A14G C46A A57G,≤ 0.5
13,G10A C30U G41A A69C,0.548
14,G10A A21U A43U A45U G50C,≤ 0.5
15,G10A A36C A45C A70U,≤ 0.5
16,G10A C33U A45U G48C U64A,≤ 0.5
17,G10A A15G C49G G68U,≤ 0.5
18,G9C G52C C60A,≤ 0.5
19,G9C U19C,0.764
20,G9C U19C G48A C66U,0.657
21,G10A C31A U32C G41C,≤ 0.5
22,G10A C24G G68A,0.735
23,G10A A21U A70C,≤ 0.5
24,G10A A36G U59C A70G,≤ 0.5

row,Variant,yeast fitness
1,G10A A15U G17C A45U C49G A70U,≤ 0.5
2,G9C U28C A37C C46G,0.768
3,G9C G58C U59A C60U,≤ 0.5
4,G10A C33U A40G C55G A65C,≤ 0.5
5,G9C U54G A70C,0.545
6,G9C U13C A20C,0.706
7,G10A C49U,0.697
8,G10A C49G,0.668
9,G10A A36G G38C,≤ 0.5
10,G10A A43G G56U A69G,≤ 0.5
11,G9C U16C C30U A65G,≤ 0.5
12,G10A A21G A40U,0.558
13,G9C U28A A45C G48C C62G,0.545
14,G9C U13C A43U,0.618
15,G10A A15C A45C C49G G67U A69C,≤ 0.5
16,G10A C34U A43G,≤ 0.5
17,G10A A15C G25A,0.582
18,G9U U13C A57C C66A,≤ 0.5
19,G10A C29G C34G,≤ 0.5
20,G10A C29G U53A G56C C62G,≤ 0.5
21,G9C U35G G41A G56A A70C,≤ 0.5
22,G10A C11G,0.565
23,G10A C11U,0.777
